Laboratory results from PMC2853048 (Journal of medicinal chemistry, 2009).

Key:
human Gli1 = target: T1, human Gli1 (Homo sapiens, UniProt P08151); experiment: Gli-mediated transcription reporter assay in C3H10T1/2 cells with exogenous Gli1; format: cell-based; conditions: for inhibition of Gli1-mediated transcription (Gli-reporter activity), in words: Gli1-transfected C3H10T1/2 cells, 24 h, 20 µM or 40 µM
T1 sequence (P08151 1-1106): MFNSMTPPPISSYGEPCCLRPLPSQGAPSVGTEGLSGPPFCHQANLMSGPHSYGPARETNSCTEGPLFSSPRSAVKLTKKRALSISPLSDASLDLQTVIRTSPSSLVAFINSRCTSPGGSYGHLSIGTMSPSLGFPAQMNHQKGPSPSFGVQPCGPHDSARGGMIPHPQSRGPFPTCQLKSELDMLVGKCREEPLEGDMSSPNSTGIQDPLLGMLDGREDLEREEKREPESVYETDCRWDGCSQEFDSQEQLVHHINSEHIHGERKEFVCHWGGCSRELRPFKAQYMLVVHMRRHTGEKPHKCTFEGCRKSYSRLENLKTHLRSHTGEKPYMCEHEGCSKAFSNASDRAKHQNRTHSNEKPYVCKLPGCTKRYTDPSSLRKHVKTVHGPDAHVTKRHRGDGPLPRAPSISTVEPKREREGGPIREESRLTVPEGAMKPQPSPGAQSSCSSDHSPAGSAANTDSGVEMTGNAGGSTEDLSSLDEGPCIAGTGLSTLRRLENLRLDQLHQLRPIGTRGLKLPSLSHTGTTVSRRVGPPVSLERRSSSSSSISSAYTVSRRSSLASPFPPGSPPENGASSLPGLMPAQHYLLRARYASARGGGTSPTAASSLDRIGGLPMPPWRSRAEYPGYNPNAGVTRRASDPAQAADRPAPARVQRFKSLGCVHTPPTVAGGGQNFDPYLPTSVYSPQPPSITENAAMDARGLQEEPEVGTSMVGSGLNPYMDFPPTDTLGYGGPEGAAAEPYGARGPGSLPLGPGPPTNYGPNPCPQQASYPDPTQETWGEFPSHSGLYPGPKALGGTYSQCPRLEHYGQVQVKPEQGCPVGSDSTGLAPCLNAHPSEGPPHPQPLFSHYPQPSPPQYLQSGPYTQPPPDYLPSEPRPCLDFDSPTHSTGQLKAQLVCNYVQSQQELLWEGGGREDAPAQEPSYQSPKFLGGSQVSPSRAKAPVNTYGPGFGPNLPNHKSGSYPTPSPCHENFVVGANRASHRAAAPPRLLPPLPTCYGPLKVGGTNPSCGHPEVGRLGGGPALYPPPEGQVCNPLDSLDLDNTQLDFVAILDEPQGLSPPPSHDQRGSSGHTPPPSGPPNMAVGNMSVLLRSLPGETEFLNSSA

C3H10T1/2 cells = experiment: Toxicity towards C3H10T1/2 cells in the reporter assay; format: cell-based, mouse; conditions: data not shown
endogenous Gli1 = experiment: Gli-mediated transcription reporter assay in Rh30 cells; format: cell-based; conditions: Rh30 cells without cotransfection of exogenous Gli1, 24 h, 10, 20 or 40 µM
How it was run: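 Rh30 cells were grown in RPMI-1640 with 10% FBS at 37 °C, 5% CO2. At about 70% confluence they were transfected overnight with GliLuc-BS (500 ng/mL) and pRL-CMV (2.5 ng/mL) using Fugene6. Cells were replated, then dosed 18 h later for 24 h. Lysates were read by dual luciferase (firefly/Renilla). DMSO = 0% inhibition; triplicates, SE shown.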

BJ-hTERT cells = experiment: Cell viability assay; format: cell-based; conditions: noncancerous human skin fibroblasts, 40 µM, 72 h
How it was run: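 Cells plated in 384-well format 24 h before dosing. A 10-mM DMSO stock was diluted in EMEM to 160 µM (4×) and added in triplicate to a final 40 µM. Incubated 68 h at 37 °C, then Alamar Blue for 4 h at 37 °C. Fluorescence read at ex 510 / em 590 nm; viability expressed relative to DMSO control wells.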

exogenous Gli1 protein = experiment: Western blot of Gli1 protein levels in Gli1-transfected C3H10T1/2 cells; format: cell-based, human
[1] = Stability of compounds in C3H10T1/2 cell cultures; format: in vitro ADME, mouse; conditions: 24 hours

| Compound | inhibition of Gli1-mediated transcription (Gli-reporter activity), in words (human Gli1) | other results |
| --- | --- | --- |
| (S)-2-(3-Benzoylphenyl)-N-phenethylpropanamide [Compound 48] | significantly lower activity than 36 |  |
| C[C@H](COC(=O)Nc1ccc(O)cc1)c1cccc(C(=O)c2ccccc2)c1 [Compound 61, (S)-2-(3-Benzoylphenyl)propyl 4-hydroxyphenylcarbamate] | substantially decreased the activity |  |
| C[C@H](COC(=O)NCCc1ccc(O)cc1)c1cccc(C(=O)c2ccccc2)c1 [Compound 62, (S)-2-(3-Benzoylphenyl)propyl 4-hydroxyphenethylcarbamate] | substantially decreased the activity |  |
| (S)-2-(3-Benzoylphenyl)-N-(2-hydroxyphenethyl)propanamide [Compound 44] | slightly decreased at 20 µM |  |
| C[C@H](C(=O)Nc1ccc(O)cc1)c1cccc(C(=O)c2ccccc2)c1 [Compound 54, (S)-2-(3-Benzoylphenyl)-N-(4-hydroxyphenyl)propanamide] | decreased activity |  |
| O=C(Cc1cccc(Oc2ccccc2)c1)NCCc1ccc(O)cc1 [Compound 42, N-(4-Hydroxyphenethyl)-2-(3-phenoxyphenyl)acetamide] | equipotent |  |
| C[C@H](C(=O)NCCc1ccc(O)cc1)c1cccc(C(=O)c2ccccc2)c1 [Compound 36, (S)-2-(3-Benzoylphenyl)-N-(4-hydroxyphenethyl)propanamide] | high activity | toxicity towards the C3H10T1/2 cells (C3H10T1/2 cells): minimal toxicity as compared to 32; inhibition of Gli-reporter activity in Rh30 cells, in words (endogenous Gli1): downregulated; cell viability / toxicity, BJ-hTERT (BJ-hTERT cells): without showing toxicity; exogenous Gli1 protein level (exogenous Gli1 protein): not reduced; stability in the C3H10T1/2 cell cultures [1]: stable |
| (S)-2-(3-Benzoylphenyl)-N-(4-chlorophenethyl)propanamide [Compound 49] | slightly lower activity than 36 |  |
| CC(C(=O)NCCc1ccc(O)cc1)c1cccc(C(=O)c2ccccc2)c1 (racemic) [Compound 37, (±)-2-(3-Benzoylphenyl)-N-(4-hydroxyphenethyl)propanamide] | lower activity than did 36 |  |
| CC(C)Cc1ccc(C(C)C(=O)NCCc2ccc(O)cc2)cc1 (stereo not drawn) [Compound 34, N-(4-Hydroxyphenethyl)-2-(4-isobutylphenyl)propanamide] | modest inhibition |  |
| C[C@H](CNC(=O)NCCc1ccc(O)cc1)c1cccc(C(=O)c2ccccc2)c1 [Compound 60, (S)-1-(2-(3-Benzoylphenyl)propyl)-3-(4-hydroxyphenethyl)urea] | comparable to that of 36 | cell viability / toxicity, BJ-hTERT (BJ-hTERT cells): toxic |
| C[C@H](CNC(=O)CCc1ccc(O)cc1)c1cccc(C(=O)c2ccccc2)c1 [Compound 56, (S)-N-(2-(3-Benzoylphenyl)propyl)-3-(4-hydroxyphenyl)propanamide] | modest increase in the potency |  |
| C[C@H](C(=O)NCCc1ccc(O)c(O)c1)c1cccc(C(=O)c2ccccc2)c1 [Compound 50, (S)-2-(3-Benzoylphenyl)-N-(3,4-dihydroxyphenethyl)propanamide] |  | stability in the C3H10T1/2 cell cultures [1]: significant degradation |
| C[C@H](C(=O)N(CCc1ccc(O)cc1)CCc1ccc(O)cc1)c1cccc(C(=O)c2ccccc2)c1 [Compound 65, (S)-2-(3-Benzoylphenyl)-N,N-bis(4-hydroxyphenethyl)propanamide] |  | inhibition selectivity of Gli1-mediated transcription over Gli2-mediated transcription (human Gli1; C3H10T1/2 cells, from IC50 values): least selective; stability in the C3H10T1/2 cell cultures [1]: stable |
| C[C@H](C(=O)NCc1ccc(O)cc1)c1cccc(C(=O)c2ccccc2)c1 [Compound 53, (S)-2-(3-Benzoylphenyl)-N-((4-hydroxyphenyl)methyl)propanamide] | decreased activity |  |
| (S)-2-(3-Benzoylphenyl)-N-(4-hydroxy-3-methoxyphenethyl)propanamide [Compound 51] | reduced the activity by about half |  |
| (S)-2-(3-Benzoylphenyl)-N-(4-methoxyphenethyl)propanamide [Compound 47] | decrease in the activity |  |
| (S)-2-(3-Benzoylphenyl)-N-(3-hydroxy-4-methoxyphenethyl)propanamide [Compound 52] | reduced the activity by about half |  |
| CCCN(CCc1ccc(O)cc1)C(=O)[C@@H](C)c1cccc(C(=O)c2ccccc2)c1 [Compound 63, (S)-2-(3-Benzoylphenyl)-N-(4-hydroxyphenethyl)-N-propylpropanamide] |  | inhibition of Gli-reporter activity in Rh30 cells, in words (endogenous Gli1): downregulated; cell viability / toxicity, BJ-hTERT (BJ-hTERT cells): without showing toxicity; exogenous Gli1 protein level (exogenous Gli1 protein): not reduced; stability in the C3H10T1/2 cell cultures [1]: stable |
| O=C(Cc1ccc(Oc2ccccc2)cc1)NCCc1ccc(O)cc1 [Compound 43, N-(4-Hydroxyphenethyl)-2-(4-phenoxyphenyl)acetamide] | equipotent |  |
| C[C@H](C(=O)NCCc1ccc(O)cc1)c1cccc(C(O)c2ccccc2)c1 (stereo partly drawn) [Compound 39, (2S)-2-(3-(Hydroxy(phenyl)methyl)phenyl)-N-(4-hydroxyphenethyl)propanamide] | less potent than 36 |  |
| C[C@H](C(=O)NCCc1ccc(O)cc1)c1cccc(Cc2ccccc2)c1 [Compound 40, (S)-2-(3-Benzylphenyl)-N-(4-hydroxyphenethyl)propanamide] | less potent than 36 |  |
| COc1ccc(C(=O)NC[C@@H](C)c2cccc(C(=O)c3ccccc3)c2)cc1 [Compound 57, (S)-N-(2-(3-Benzoylphenyl)propyl)-4-methoxybenzamide] | retained the activity |  |
| COc1ccc2cc([C@@H](C)C(=O)NCCc3ccc(O)cc3)ccc2c1 [Compound 38, (R)-N-(4-Hydroxyphenethyl)-2-(6-methoxynaphthalen-2-yl)propanamide] | lower activity than did 35 |  |
| C[C@H](CNC(=O)Nc1ccc(O)cc1)c1cccc(C(=O)c2ccccc2)c1 [Compound 59, (S)-1-(2-(3-Benzoylphenyl)propyl)-3-(4-hydroxyphenyl)urea] | comparable to that of 36 | cell viability / toxicity, BJ-hTERT (BJ-hTERT cells): toxic |
| C[C@H](CNC(=O)c1ccc(O)cc1)c1cccc(C(=O)c2ccccc2)c1 [Compound 55, (S)-N-(2-(3-Benzoylphenyl)propyl)-4-hydroxybenzamide] | better activity |  |
| COc1ccc(COC[C@@H](C)c2cccc(C(=O)c3ccccc3)c2)cc1 [Compound 58, (S)-(3-(1-(4-Methoxybenzyloxy)propan-2-yl)phenyl)(phenyl)methanone] | almost no activity |  |
| O=C(Cc1ccccc1Oc1ccccc1)NCCc1ccc(O)cc1 [Compound 41, N-(4-Hydroxyphenethyl)-2-(2-phenoxyphenyl)acetamide] | decreased activity |  |
